Assay results taken from ChEMBL document CHEMBL1641412, “Synthesis and 11β hydroxysteroid dehydrogenase 1 inhibition of thiazolidine derivatives with an adamantyl group” (Bioorg Med Chem Lett, 2011).
Each block holds one compound with its values, some of them ahead of it.

Legend:
[1] = target: 11-beta-hydroxysteroid dehydrogenase 1 (Homo sapiens, UniProt P28845); test: Inhibition of human 11beta-HSD1 expressed in CHO cells after 3 hrs by HTRF cortisol assay; type: cell-based
[2] = target: T1, 11-beta-hydroxysteroid dehydrogenase type 2 (Homo sapiens) (UniProt P80365); test: Inhibition of human 11beta-HSD2 expressed in HEK293 cells at 10 uM after 24 hrs by HTRF cortisol assay; type: cell-based
T1 sequence (whole entry): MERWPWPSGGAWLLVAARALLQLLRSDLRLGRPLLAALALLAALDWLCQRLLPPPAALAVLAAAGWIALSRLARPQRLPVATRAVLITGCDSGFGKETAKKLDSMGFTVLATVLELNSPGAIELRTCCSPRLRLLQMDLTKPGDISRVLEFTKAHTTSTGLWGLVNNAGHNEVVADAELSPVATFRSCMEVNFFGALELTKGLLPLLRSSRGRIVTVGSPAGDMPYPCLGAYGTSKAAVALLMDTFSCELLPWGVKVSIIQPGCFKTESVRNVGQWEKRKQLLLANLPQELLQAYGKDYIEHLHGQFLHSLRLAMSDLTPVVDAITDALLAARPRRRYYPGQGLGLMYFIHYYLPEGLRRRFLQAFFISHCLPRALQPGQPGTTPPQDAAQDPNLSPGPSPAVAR

[3] = Metabolic stability in human liver microsomes after 30 mins; type: ADME, Microsome; conditions: read-out: Stability
[4] = target: 11-beta-hydroxysteroid dehydrogenase 1 (Mus musculus, UniProt P50172); test: Inhibition of mouse 11beta-HSD1 expressed in CHO cells after 3 hrs by HTRF cortisol assay; type: cell-based
CYP1A2 = target: T2, CYP1A2 (Homo sapiens, UniProt P05177); test: Inhibition of CYP1A2 at 10 uM; type: ADME
T2 sequence (P05177 whole entry): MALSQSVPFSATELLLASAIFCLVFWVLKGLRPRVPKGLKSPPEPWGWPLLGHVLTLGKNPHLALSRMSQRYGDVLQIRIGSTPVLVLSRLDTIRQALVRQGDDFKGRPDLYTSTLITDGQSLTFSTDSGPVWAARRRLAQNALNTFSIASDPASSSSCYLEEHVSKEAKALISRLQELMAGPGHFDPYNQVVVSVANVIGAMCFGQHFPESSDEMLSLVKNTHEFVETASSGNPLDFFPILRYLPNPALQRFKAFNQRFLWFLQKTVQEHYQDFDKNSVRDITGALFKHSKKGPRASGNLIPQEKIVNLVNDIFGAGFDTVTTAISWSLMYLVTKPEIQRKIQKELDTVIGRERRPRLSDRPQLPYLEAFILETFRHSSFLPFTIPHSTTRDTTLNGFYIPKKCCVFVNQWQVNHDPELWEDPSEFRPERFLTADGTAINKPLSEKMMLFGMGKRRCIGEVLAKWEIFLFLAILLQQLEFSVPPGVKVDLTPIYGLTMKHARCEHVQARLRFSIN

CYP2C19 = CYP2C19 (Homo sapiens, UniProt P33261); test: Inhibition of CYP2C19 at 10 uM; type: ADME
CYP2D6 = CYP2D6 (Homo sapiens, UniProt P10635); test: Inhibition of CYP2D6 at 10 uM; type: ADME
CYP3A4 = CYP3A4 (Homo sapiens, UniProt P08684); test: Inhibition of CYP3A4 at 10 uM; type: ADME
[5] = Cmax in po dosed rat; type: ADME, organism-based; set-up: route oral; conditions: in vivo
[6] = Clearance in po dosed rat; type: ADME, organism-based; conditions: in vivo
[7] = Oral bioavailability in po dosed rat; type: ADME, organism-based; conditions: in vivo
Mus musculus [8] = test: In vivo inhibition of 11beta-HSD1 in C57/BL6 mouse lnguinal fat pad assessed as cortisol product at 40 mg/kg, po after 2 hrs by ELISA; type: functional; conditions: C57Bl/6, Fat pad
Mus musculus [9] = test: In vivo inhibition of 11beta-HSD1 in C57Bl/6 mouse liver assessed as cortisol product at 40 mg/kg, po after 2 hrs by ELISA; type: functional; conditions: C57Bl/6, 2 h
[10] = target: Voltage-gated inwardly rectifying potassium channel KCNH2 (Homo sapiens, UniProt Q12809); test: Binding affinity to human ERG
[11] = AUC (0 to 8 hrs) in po dosed rat; type: ADME, organism-based; set-up: time < 8 hr, route oral; conditions: plasma
Procedure, shortened: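 Rats dosed orally; plasma exposure expressed as AUC over 0–8 h.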

Cynomolgus monkey [12] = test: In vivo inhibition of 11beta-HSD1 in cynomolgus monkey lnguinal fat pad assessed as cortisol product at 20 mg/kg, po after 2 hrs by ELISA; type: functional; conditions: Macaca fascicularis
Cynomolgus monkey [13] = test: In vivo inhibition of 11beta-HSD1 in cynomolgus monkey liver assessed as cortisol product at 20 mg/kg, po after 2 hrs by ELISA; type: functional; conditions: Macaca fascicularis
Mus musculus [14] = test: Antidiabetic activity in KKAy mouse assessed as reduction of non-fasting plasma glucose level at 100 mg/kg, po qd for 18 days relative to control; type: functional; set-up: scale not given: the % may be the effect or the level left
Procedure, shortened: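 KKAy mice dosed orally at 100 mg/kg for 18 days alongside vehicle-treated controls; non-fasting blood glucose measured after 18 days; n = 7 mice/group, means ± SEM.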

Mus musculus [15] = test: Antidiabetic activity in KKAy mouse assessed as reduction of AUC of plasma glucose level at 100 mg/kg, po qd for 18 days by oral glucose tolerance test relative to control; type: functional; set-up: scale not given: the % may be the effect or the level left

Sequence of 11-beta-hydroxysteroid dehydrogenase 1 (Homo sapiens, UniProt P28845) (P28845 whole entry): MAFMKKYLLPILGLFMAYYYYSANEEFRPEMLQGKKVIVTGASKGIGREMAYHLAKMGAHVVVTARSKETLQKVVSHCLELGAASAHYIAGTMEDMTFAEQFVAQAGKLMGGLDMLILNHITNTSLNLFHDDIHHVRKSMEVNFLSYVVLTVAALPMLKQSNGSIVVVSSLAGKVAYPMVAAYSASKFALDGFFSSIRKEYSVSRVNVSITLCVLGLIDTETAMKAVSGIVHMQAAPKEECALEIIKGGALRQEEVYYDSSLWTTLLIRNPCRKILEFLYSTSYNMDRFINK
Sequence of 11-beta-hydroxysteroid dehydrogenase 1 (Mus musculus, UniProt P50172) (P50172 whole entry): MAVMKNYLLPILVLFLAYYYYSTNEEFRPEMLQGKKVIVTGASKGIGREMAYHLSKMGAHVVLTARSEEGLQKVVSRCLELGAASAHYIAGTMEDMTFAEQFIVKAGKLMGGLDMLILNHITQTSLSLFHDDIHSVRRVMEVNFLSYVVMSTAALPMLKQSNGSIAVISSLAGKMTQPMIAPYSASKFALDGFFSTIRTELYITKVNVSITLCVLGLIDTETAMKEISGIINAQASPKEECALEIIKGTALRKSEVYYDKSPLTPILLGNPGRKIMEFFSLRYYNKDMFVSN
Sequence of CYP2D6 (P10635 whole entry): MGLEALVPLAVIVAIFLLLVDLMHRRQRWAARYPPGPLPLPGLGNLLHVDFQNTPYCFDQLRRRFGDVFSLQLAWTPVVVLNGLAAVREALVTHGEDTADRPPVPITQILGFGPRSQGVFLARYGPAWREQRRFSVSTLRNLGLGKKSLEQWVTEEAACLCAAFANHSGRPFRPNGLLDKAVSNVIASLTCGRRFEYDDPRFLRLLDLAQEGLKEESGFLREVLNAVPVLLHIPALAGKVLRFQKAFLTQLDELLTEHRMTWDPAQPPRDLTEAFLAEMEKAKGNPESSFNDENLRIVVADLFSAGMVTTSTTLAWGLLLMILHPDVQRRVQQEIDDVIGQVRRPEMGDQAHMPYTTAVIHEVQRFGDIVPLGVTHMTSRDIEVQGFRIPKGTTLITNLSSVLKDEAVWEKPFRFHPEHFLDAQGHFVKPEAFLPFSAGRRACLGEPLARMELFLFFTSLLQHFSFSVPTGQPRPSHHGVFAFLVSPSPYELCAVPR
Sequence of CYP2C19 (P33261 whole entry): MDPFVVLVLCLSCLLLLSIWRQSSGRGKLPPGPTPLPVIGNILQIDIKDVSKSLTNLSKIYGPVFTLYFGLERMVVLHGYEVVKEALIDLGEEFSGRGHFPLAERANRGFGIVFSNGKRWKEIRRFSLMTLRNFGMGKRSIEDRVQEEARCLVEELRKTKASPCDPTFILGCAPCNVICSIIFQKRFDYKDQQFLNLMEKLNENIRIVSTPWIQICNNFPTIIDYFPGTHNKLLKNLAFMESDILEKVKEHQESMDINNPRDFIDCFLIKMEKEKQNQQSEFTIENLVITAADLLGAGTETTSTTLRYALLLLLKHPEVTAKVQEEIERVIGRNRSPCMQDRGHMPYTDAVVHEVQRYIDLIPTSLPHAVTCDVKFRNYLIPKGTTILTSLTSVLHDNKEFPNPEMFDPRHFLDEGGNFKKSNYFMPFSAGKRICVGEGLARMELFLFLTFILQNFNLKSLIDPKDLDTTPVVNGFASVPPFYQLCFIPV
Sequence of CYP3A4 (P08684 whole entry): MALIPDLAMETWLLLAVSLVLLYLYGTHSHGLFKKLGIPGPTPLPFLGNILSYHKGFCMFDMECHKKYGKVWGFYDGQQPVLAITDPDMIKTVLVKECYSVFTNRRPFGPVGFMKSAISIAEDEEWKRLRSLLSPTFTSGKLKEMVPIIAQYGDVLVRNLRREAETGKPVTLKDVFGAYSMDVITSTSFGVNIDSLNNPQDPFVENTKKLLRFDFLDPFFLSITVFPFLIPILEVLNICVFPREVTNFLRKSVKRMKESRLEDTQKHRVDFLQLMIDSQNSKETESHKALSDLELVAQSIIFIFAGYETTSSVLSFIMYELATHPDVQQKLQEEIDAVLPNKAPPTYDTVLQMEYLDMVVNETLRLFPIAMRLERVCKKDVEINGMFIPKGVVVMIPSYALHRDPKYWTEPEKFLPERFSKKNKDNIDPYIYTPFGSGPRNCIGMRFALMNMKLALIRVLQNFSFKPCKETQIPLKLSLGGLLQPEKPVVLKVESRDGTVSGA
Sequence of Voltage-gated inwardly rectifying potassium channel KCNH2 (Q12809 whole entry): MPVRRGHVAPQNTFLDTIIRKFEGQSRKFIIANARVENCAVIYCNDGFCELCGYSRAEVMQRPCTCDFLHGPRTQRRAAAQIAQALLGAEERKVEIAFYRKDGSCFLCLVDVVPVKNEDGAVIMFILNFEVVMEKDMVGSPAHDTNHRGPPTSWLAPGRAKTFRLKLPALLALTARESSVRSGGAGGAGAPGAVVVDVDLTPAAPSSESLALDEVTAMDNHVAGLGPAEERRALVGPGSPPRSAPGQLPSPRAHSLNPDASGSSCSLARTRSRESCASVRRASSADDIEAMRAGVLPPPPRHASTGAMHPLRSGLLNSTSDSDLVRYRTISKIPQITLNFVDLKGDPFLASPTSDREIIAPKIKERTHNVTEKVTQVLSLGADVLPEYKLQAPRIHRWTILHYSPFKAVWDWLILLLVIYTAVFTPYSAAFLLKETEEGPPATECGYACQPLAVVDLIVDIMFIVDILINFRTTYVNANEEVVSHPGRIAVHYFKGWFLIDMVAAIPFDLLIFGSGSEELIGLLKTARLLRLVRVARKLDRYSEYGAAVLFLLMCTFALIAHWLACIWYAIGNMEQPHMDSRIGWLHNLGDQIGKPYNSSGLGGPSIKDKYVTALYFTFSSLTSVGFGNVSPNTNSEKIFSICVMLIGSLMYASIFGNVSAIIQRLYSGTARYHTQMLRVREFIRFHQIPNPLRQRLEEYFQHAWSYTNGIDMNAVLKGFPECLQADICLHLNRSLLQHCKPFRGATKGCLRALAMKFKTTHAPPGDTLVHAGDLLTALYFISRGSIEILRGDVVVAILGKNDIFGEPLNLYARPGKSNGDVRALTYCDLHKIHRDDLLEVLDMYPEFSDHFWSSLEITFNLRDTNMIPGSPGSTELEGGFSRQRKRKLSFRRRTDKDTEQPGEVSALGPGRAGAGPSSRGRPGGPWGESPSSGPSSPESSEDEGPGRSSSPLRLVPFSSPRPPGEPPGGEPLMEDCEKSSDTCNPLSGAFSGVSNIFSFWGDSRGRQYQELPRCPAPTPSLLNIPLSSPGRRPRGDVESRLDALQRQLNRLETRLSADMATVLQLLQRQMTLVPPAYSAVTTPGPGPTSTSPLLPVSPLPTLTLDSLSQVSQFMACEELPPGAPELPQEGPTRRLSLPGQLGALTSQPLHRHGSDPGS

SMILES: NC(=O)C12CC3CC(C1)C(NC(=O)C1SCCN1S(=O)(=O)c1ccc(Cl)c(Cl)c1)C(C3)C2 (stereo unspecified)
- IC50 [1]: 5 nM
- inhibition [2]: 47%
- remaining at 0.5 h [3]: 43%

SMILES: NC(=O)C12CC3CC(C1)C(NC(=O)C1SCCN1S(=O)(=O)c1ccccc1F)C(C3)C2 (mixture of isomers)
- IC50 [1]: 4 nM

SMILES: NC(=O)C12CC3CC(C1)C(NC(=O)C1SCCN1S(=O)(=O)c1ccccc1F)C(C3)C2 (stereo in doubt; 8g (E)) [listing 1 of 2 here]
- IC50 [1]: 3 nM
- IC50 [4]: 3 nM
- remaining at 0.5 h [3]: 77%
- Activity [10]: > 100 µM
- inhibition at 10 µM (CYP1A2): 0%
- inhibition at 10 µM (CYP2C19): 25%
- inhibition at 10 µM (CYP2D6): 0%
- inhibition at 10 µM (CYP3A4): 21%
- CL/F [6]: 48.3 mL/min/kg
- bioavailability [7]: 32%
- AUC(0-t) at 8 h [11]: 1110 ng·h/mL
- inhibition in vivo at 40 mg/kg (Mus musculus [8]): 67%
- inhibition in vivo at 40 mg/kg (Mus musculus [9]): 65%
- inhibition in vivo at 20 mg/kg (Cynomolgus monkey [12]): 62%
- inhibition in vivo at 20 mg/kg (Cynomolgus monkey [13]): 57%
- Activity (Mus musculus [14]): 28.2%
- Activity (Mus musculus [15]): 18.1%

SMILES: NC(=O)C12CC3CC(C1)C(NC(=O)C1SCCN1S(=O)(=O)c1ccccc1F)C(C3)C2 (stereo in doubt; 8g (E)) [listing 2 of 2 here]
- inhibition [2]: 0%

SMILES: NC(=O)C12CC3CC(C1)C(NC(=O)[C@H]1SCCN1S(=O)(=O)c1ccccc1F)C(C3)C2 (stereo in doubt; 8g (R) (E))
- IC50 [1]: 2 nM

SMILES: NC(=O)C12CC3CC(C1)C(NC(=O)[C@H]1SCCN1S(=O)(=O)c1ccccc1F)C(C3)C2 (stereo in doubt; 8g (R) (Z))
- IC50 [1]: 1340 nM

SMILES: NC(=O)C12CC3CC(C1)C(NC(=O)[C@@H]1SCCN1S(=O)(=O)c1ccccc1F)C(C3)C2 (stereo in doubt; 8g (S) (E))
- IC50 [1]: 12 nM

SMILES: NC(=O)C12CC3CC(C1)C(NC(=O)[C@@H]1SCCN1S(=O)(=O)c1ccccc1F)C(C3)C2 (stereo in doubt; 8g (S) (Z))
- IC50 [1]: 38700 nM

SMILES: NC(=O)C12CC3CC(C1)C(NC(=O)C1SCCN1S(=O)(=O)c1ccccc1F)C(C3)C2 (stereo in doubt; 8g (Z))
- IC50 [1]: 7950 nM

SMILES: NC(=O)C12CC3CC(C1)C(NC(=O)C1SCCN1S(=O)(=O)c1ccccc1F)C(C3)C2 (stereo in doubt; 8g)
- IC50 [1]: 4 nM
- IC50 [4]: 4 nM

The next lines start with results.

- IC50 [4]: 842 nM
SMILES: NC(=O)C12CC3CC(C1)C(NC(=O)C1SCCN1S(=O)(=O)c1ccccc1)C(C3)C2 (stereo unspecified)

- IC50 [1]: 8 nM
- IC50 [4]: 57 nM
- inhibition [2]: 0%
- remaining at 0.5 h [3]: 53%
- inhibition at 10 µM (CYP1A2): 0%
- inhibition at 10 µM (CYP2C19): 21%
- inhibition at 10 µM (CYP2D6): 0%
- inhibition at 10 µM (CYP3A4): 24%
- Cmax [5]: 650 ng/mL
- CL/F [6]: 43.3 mL/min/kg
- bioavailability [7]: 16%
SMILES: Cc1ccc(S(=O)(=O)N2CCSC2C(=O)NC2C3CC4CC2CC(C(N)=O)(C4)C3)cc1 (stereo unspecified)
- inhibition in vivo at 40 mg/kg (Mus musculus [8]): 51%
- inhibition in vivo at 40 mg/kg (Mus musculus [9]): 51%

- IC50 [4]: 171 nM
SMILES: COc1ccc(S(=O)(=O)N2CCSC2C(=O)NC2C3CC4CC2CC(C(N)=O)(C4)C3)cc1 (stereo unspecified)

- IC50 [4]: 76 nM
SMILES: NC(=O)C12CC3CC(C1)C(NC(=O)C1SCCN1S(=O)(=O)c1cccc(F)c1)C(C3)C2 (stereo unspecified)

- IC50 [4]: 27 nM
SMILES: NC(=O)C12CC3CC(C1)C(NC(=O)C1SCCN1S(=O)(=O)c1ccc(F)cc1)C(C3)C2 (stereo unspecified)
